Test results from ChEMBL document CHEMBL1157729, “Structure-activity relationship and mechanism of action studies of manzamine analogues for the control of neuroinflammation and cerebral infections” (J Med Chem, 2010).
In brackets after ≈: the same amount, converted by molar mass. Activity calls are given as the source filed them. The rule behind the calls is not given here.

Tests used:
Plasmodium falciparum [1] = experiment: Antiplasmodial activity against chloroquine-resistant Plasmodium falciparum W2 after 72 hrs by LDH assay; format: functional, organism-based; conditions: Plasmodium falciparum, W2, 72 h; read-out: IC50
[2] = test system: Mycobacterium tuberculosis; experiment: Antimycobacterial activity against Mycobacterium tuberculosis H37Rv; format: functional, organism-based
Candida albicans = experiment: Antifungal activity against Candida albicans ATCC 90028; format: functional, organism-based
How it was run: (§1)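 Broth microdilution per modified CLSI method; samples serially diluted in 20% DMSO/saline, tested in duplicate; inocula set by OD630 of suspensions in incubation broth; growth read at 630 nm before and after incubation; amphotericin B drug control.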

Cryptococcus neoformans = experiment: Antifungal activity against Cryptococcus neoformans ATCC 90113; format: functional, organism-based; how it was run: as §1
[3] = test system: Mycobacterium intracellulare; experiment: Antimycobacterial activity against Mycobacterium intracellular ATCC 23068; format: functional, organism-based
How it was run: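 Modified Franzblau method; samples serially diluted in 20% DMSO/saline, tested in duplicate; inoculum set by OD630; fluorescence read at 544ex/590em before and after incubation; ciprofloxacin drug control.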

[4] = (§2) Antineuroinflammatory activity in LPS-stimulated rat neonatal microglia assessed as inhibition of PMA-induced superoxide anion production preincubated 15 mins prior to PMA challenge measured after 70 mins; format: functional, cell-based
Microglia [5] = experiment: as §2; format: functional, cell-based
[6] = (§3) Antineuroinflammatory activity in LPS-stimulated rat neonatal microglia assessed as inhibition of PMA-induced TXB2 production preincubated 15 mins prior to PMA challenge measured after 70 mins; format: functional, cell-based
Microglia [7] = experiment: as §3; format: functional, cell-based
[8] = Antineuroinflammatory activity in LPS-stimulated rat neonatal microglia assessed as drug level causing 50% PMA-induced LDH release preincubated 15 mins prior to PMA challenge measured after 70 mins; format: functional
How it was run: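 Neonatal rat microglia (2 × 10^5/well) primed with E. coli LPS 0.3 ng/mL for 17 h at 35.9 °C, washed with HBSS, given compound (0.01–10 μM) or DMSO 15 min, then PMA 1 μM; LDH read spectrophotometrically after 70 min; LDH50 relative to Triton X-100 (0.1%) release; duplicates.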

Plasmodium yoelii = experiment: Antiplasmodial activity against Plasmodium yoelii infected in perorally dosed mice (Mus musculus); format: functional; conditions: po
Plasmodium falciparum [9] = experiment: Antiplasmodial activity against chloroquine-sensitive Plasmodium falciparum D6 after 72 hrs by LDH assay; format: functional, organism-based; conditions: Plasmodium falciparum, D6, 72 h; read-out: IC50
MDCK = experiment: Apparent permeability across apical to basolateral side of MDCK cells expressing MDR; format: ADME, cell-based, Canis lupus familiaris; conditions: dog
How it was run: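 MDR-MDCK cells (passage 12-40) seeded at 75,000 cells/cm2 and grown 8 days on Transwell inserts to a monolayer. Bidirectional transport over 2 h in HBSS pH 7.4 with test substance at 50 μM and caffeine (5 μM) as standard. Donor and receiver samples quantified by LC-MS. Cumulative amount transported plotted against time to derive apparent permeability.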

Vero = experiment: Cytotoxicity against african green monkey Vero cells after 48 hrs by neutral red assay; format: cell-based; conditions: chlorocebus sabaeus
How it was run: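 Vero cells seeded at 25,000/well and grown 24 h, then exposed to serially diluted samples for 48 h. Viable cells measured by neutral red assay, with doxorubicin as positive control. IC50 taken from dose-response curves.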

Plasmodium berghei [10] = experiment: Antiplasmodial activity against Plasmodium berghei NK65 infected in Swiss Webster mice (Mus musculus) assessed as inhibition of parasitaemia at 200 mg/kg, perorally administered 1 day after infection measured after 5 days post infection; format: functional; set-up: Activity: scale not given: the % may be the effect or the level left; conditions: route oral
How it was run: (§4)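 Male Swiss Webster mice (18-20 g, ≥5/group) inoculated i.p. with 2×10^7 P. berghei NK-65 parasitized RBC, given a single oral dose (100 μl, SSV or dilute HCl vehicle); parasitemia by Giemsa-stained tail blood smears days 5–28; activity as % decrease versus untreated controls on day 5.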

Plasmodium berghei [11] = experiment: Antiplasmodial activity against Plasmodium berghei NK65 infected in Swiss Webster mice (Mus musculus) assessed as average parasitaemia at 200 mg/kg, perorally administered 1 day after infection measured after 5 days post infection; format: functional; conditions: route oral
How it was run: (§5)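 Male Swiss Webster mice (18-20 g), at least 5 per group, were inoculated ip with 2×10^7 P. berghei NK-65-parasitized red cells from a donor mouse and given a single oral dose (100 μl). Stock was made in SSV or 0.1 M HCl and diluted in SSV or 0.01 M HCl. Parasitemia was read from Giemsa-stained tail blood smears from day 5 to day 28. Cure meant no parasitemia through day 28.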

Plasmodium berghei [12] = experiment: Antiplasmodial activity against Plasmodium berghei NK65 infected in Swiss Webster mice (Mus musculus) assessed as average parasitaemia at 200 mg/kg, perorally administered 1 day after infection measured after 14 days post infection; format: functional; conditions: route oral; how it was run: as §5
Plasmodium berghei [13] = experiment: Antiplasmodial activity against Plasmodium berghei NK65 infected in Swiss Webster mice (Mus musculus) assessed as average parasitaemia at 200 mg/kg, perorally administered 1 day after infection measured after 21 days post infection; format: functional; conditions: route oral; how it was run: as §5
Plasmodium berghei [14] = experiment: Antiplasmodial activity against Plasmodium berghei NK65 infected in Swiss Webster mice (Mus musculus) assessed as average parasitaemia at 200 mg/kg, perorally administered 1 day after infection measured after 28 days post infection; format: functional; conditions: route oral; how it was run: as §4
Plasmodium berghei [15] = experiment: Antiplasmodial activity against Plasmodium berghei NK65 infected in Swiss Webster mice (Mus musculus) assessed as parasitaemia cure at 200 mg/kg, perorally administered 1 day after infection measured after 28 days post infection; format: functional; conditions: route oral; how it was run: as §5
[16] = test system: Mycobacterium intracellulare; experiment: Ratio of IC50 for drug to ciprofloxacin against Mycobacterium intracellular ATCC 23068; format: functional

With O[C@]12C=C(c3nccc4c3[nH]c3ccccc34)[C@@H]3CCN(CCCCCCCC1)C[C@@]31C[C@@H]3CCCCCCN3[C@H]12 [TETRAHYDROMANZAMINE A] the IC50 (Plasmodium falciparum [1]) was 1.5 µg/mL (≈ 2.71 µM), the MIC [2] was 50 µg/mL (≈ 90.4 µM) and the IC50 (Candida albicans) was 7.5 µg/mL (≈ 13.6 µM). The IC50 (Cryptococcus neoformans) was 0.9 µg/mL (≈ 1.63 µM), the IC50 [3] was 0.45 µg/mL (≈ 0.814 µM) and the IC50 [4] was greater than 10 µM. The Activity (Microglia [5]) was “inactive”, the IC50 [6] was greater than 10 µM and the Activity (Microglia [7]) was “inactive”. The Activity [8] was greater than 10 µM.
With C[C@H]1[C@H](OC(=O)CCC(=O)[O-])O[C@@H]2O[C@@]3(C)CC[C@H]4[C@H](C)CC[C@@H]1[C@@]24OO3.[Na+] [SODIUM ARESUNATE] the ED50 (Plasmodium yoelii) was 4.1 mg/kg and the ED90 (Plasmodium yoelii) was 17 mg/kg.
Work on Oc1cccc2c1[nH]c1c(C3=C[C@@]4(O)CCCCCCCCN5CC[C@@H]3[C@]3(C[C@@H]6CCCCCCN6[C@H]34)C5)nccc12 [15,16,32,33-TETRAHYDRO-8-HYDROXYMANZAMINE A] yielded an IC50 (Plasmodium falciparum [9]) of 0.09 µg/mL (≈ 0.158 µM), an IC50 (Plasmodium falciparum [1]) of 0.62 µg/mL (≈ 1.09 µM) and an MIC [2] of 24 µg/mL (≈ 42.2 µM). It also gave an IC50 (Candida albicans) of 6 µg/mL (≈ 10.5 µM), an IC50 (Cryptococcus neoformans) of 1.5 µg/mL (≈ 2.64 µM) and an IC50 [3] of 0.1 µg/mL (≈ 0.176 µM). The IC50 [4] was greater than 10 µM, the Activity (Microglia [5]) was “inactive” and the IC50 [6] was 1.97 µM. The Activity (Microglia [7]) was “inactive” and the Activity [8] was greater than 10 µM.
Cl.O[C@]12C=C(c3nccc4c3[nH]c3ccccc34)[C@@H]3CCN(CCCC/C=C\CC1)C[C@@]31C[C@@H]3/C=C\CCCCN3[C@H]12 [MANZAMINE A HCL] showed a Papp (MDCK) of 1.9 ×10⁻⁶ cm/s.
Molecule COc1ccc2[nH]c3c(c2c1)CCNC3C1=C[C@@]2(O)CC/C=C\CCCCN3CC[C@@H]1[C@]1(C[C@@H]4/C=C\CCCCN4[C@H]12)C3 (stereo partly specified) has an IC50 (Plasmodium falciparum [9]) of 0.057 µg/mL (≈ 0.0978 µM), an IC50 (Plasmodium falciparum [1]) of 0.064 µg/mL (≈ 0.11 µM) and an IC50 (Vero) of 0.2 µg/mL (≈ 0.343 µM). It also gave an MIC [2] greater than 64 µg/mL, an IC50 (Candida albicans) greater than 20 µg/mL and an IC50 (Cryptococcus neoformans) of 2 µg/mL (≈ 3.43 µM). It also gave an IC50 [3] of 0.2 µg/mL (≈ 0.343 µM), an IC50 [4] of 2.2 µM and an IC50 [6] of 1.65 µM. The Activity [8] was 3 µM.
With CCCCn1c2ccccc2c2ccnc(C3=C[C@@]4(O)CC/C=C\CCCCN5CC[C@@H]3[C@]3(C[C@@H]6/C=C\CCCCN6[C@H]34)C5)c21 [9-N-BUTYLMANZAMINE A] the IC50 (Plasmodium falciparum [9]) was 0.33 µg/mL (≈ 0.546 µM), the IC50 (Plasmodium falciparum [1]) was 1.3 µg/mL (≈ 2.15 µM) and the IC50 (Vero) was 2 µg/mL (≈ 3.31 µM). The MIC [2] was 128 µg/mL (≈ 212 µM), the IC50 (Candida albicans) was greater than 20 µg/mL and the IC50 (Cryptococcus neoformans) was greater than 20 µg/mL. The IC50 [3] was greater than 20 µg/mL, the IC50 [4] was 0.12 µM and the IC50 [6] was 0.4 µM. The Activity [8] was greater than 10 µM.
With CCN(CC)CCCC(C)Nc1ccnc2cc(Cl)ccc12 (stereo unspecified) [CHLOROQUINE] the Activity (Plasmodium berghei [10]) was 100%, the Activity (Plasmodium berghei [11]) was 0% and the Activity (Plasmodium berghei [12]) was 0.2%. It also gave an Activity (Plasmodium berghei [13]) of 4%, an Activity (Plasmodium berghei [14]) of 8% and an Activity (Plasmodium berghei [15]) of 80%.
In the case of COC(=O)c1cc2c([nH]c3ccccc32)c(C2=C[C@@]3(O)CC/C=C\CCCCN4CC[C@@H]2[C@]2(C[C@@H]5/C=C\CCCCN5[C@H]23)C4)n1, the IC50 (Plasmodium falciparum [9]) is reported as 0.011 µg/mL (≈ 0.0181 µM), the IC50 (Plasmodium falciparum [1]) is reported as 0.015 µg/mL (≈ 0.0247 µM) and the IC50 (Vero) is reported as 0.2 µg/mL (≈ 0.33 µM). The MIC [2] was greater than 64 µg/mL, the IC50 (Candida albicans) was 20 µg/mL (≈ 33 µM) and the IC50 (Cryptococcus neoformans) was 2 µg/mL (≈ 3.3 µM). The IC50 [3] was less than 0.02 µg/mL, the IC50 [4] was 0.03 µM and the IC50 [6] was 0.11 µM. For the same molecule, the Activity [8] was greater than 10 µM and the “Ratio IC50” value [16] was 5.
